The values below come from ChEMBL document CHEMBL4477175, “Sclerotiamide: The First Non-Peptide-Based Natural Product Activator of Bacterial Caseinolytic Protease P” (J Nat Prod, 2016).

Activity calls are given as the source filed them. The rule behind the calls is not given here. Bridge positions count the residues as written; N and C are the ends. Square brackets hold non-standard residues; d marks the D form. Peptide text beside a SMILES is read from it. * marks the point of attachment. X1 = O=C(/C=C/C=C/C=C/C=C/C=C/C(=O)*)NC1=C(O)CCC1=O; Pro(4R-Me) = C[C@H]1CN[C@H](C(=O)O)C1; NMeA = CN[C@@H](C)C(=O)O

Experiment [1] has as its target T1, ATP-dependent Clp protease proteolytic subunit (Escherichia coli (strain K12), UniProt P0A6G7). As to the kind of experiment: Activation of Escherichia coli BLR (DE3) ClpP using Abz-DFAPKMALVPYNO2 as substrate assessed as degradation of substrate peptide preincubated for 15 mins followed by substrate addition measured every 30 mins for 2 hrs by fluorescence assay. The procedure, abridged: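 His-tagged EcClpP, 25 nM tetradecamer, in 25 mM HEPES pH 7.5, 100 mM KCl, 5 mM MgCl2, 10% glycerol, 1 mM DTT. Preincubated with a concentration range of compound for 15 min at 30 °C, then 15 µM final decapeptide added. Read at 30 °C, ex 320/em 420 nm. DMSO-subtracted ΔRFU was fitted for apparent activation constant (Kapp).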

For experiment [2], the target named is ATP-dependent Clp protease proteolytic subunit (Bacillus subtilis (strain 168)) (UniProt P80244). Nature of the experiment: Activation of Bacillus subtilis ClpP expressed in Escherichia coli BL21 (DE3) using beta casein as substrate at 25 uM preincubated for 15 mins followed by substrate addition measured every 30 mins by SDS-PAGE. The procedure, abridged:
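Recombinant His-tagged BsClpP (Ni-NTA then gel filtration), 420 nM tetradecamer in 25 mM Tris-HCl pH 7.5, 100 mM KCl, preincubated with compound for 15 min at 37 °C. Bovine β-casein added to 7.5 µM final. Reactions quenched in Laemmli buffer at 80 °C after 5 min, 30 min, 1 h and/or 2 h. Loss of the β-casein band was followed on a 10% Bis-Tris SDS gel.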

Experiment [3] deals with T1, ATP-dependent Clp protease proteolytic subunit. As to the kind of experiment: Activation of Escherichia coli BLR (DE3) ClpP using FITC-beta casein as substrate assessed as degradation of substrate peptide preincubated for 15 mins followed by substrate addition measured every 30 mins for 6 hrs by fluorescence assay.
In experiment [4] the test system is Bacillus. Nature of the experiment: Activation of Bacillus subtilis ClpP expressed in Escherichia coli BL21 (DE3) using FITC-beta casein as substrate assessed as degradation of substrate peptide at 25 uM preincubated for 15 mins followed by substrate addition measured every 30 mins for 6 hrs by fluorescence assay.
Experiment [5] has as its target ATP-dependent Clp protease proteolytic subunit (Escherichia coli (strain K12)) (UniProt P0A6G7). As to the kind of experiment: Activation of Escherichia coli BLR (DE3) ClpP using bovine milk FITC-beta casein as substrate assessed as change in relative fluorescent units at 50 uM preincubated for 15 mins followed by substrate addition measured every 30 mins for 6 hrs by fluorescence assay. The procedure, abridged:
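Single-concentration screen: 300 nM tetradecameric recombinant E. coli ClpP in 25 mM Tris-HCl pH 7.5, 100 mM KCl, preincubated with compound (50 µM) 15 min at 37 °C. FITC-β-casein added (final 1.92 µM). Kept at 37 °C; fluorescence (ex 485/em 538 nm) read every 30 min for 6 h. ΔRFU = well minus 1% DMSO well; hits had end-point above 22 500 RFU.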

For experiment [6] the target is unchanged. Nature of the experiment: Ratio of EC50 for Escherichia coli BLR (DE3) ClpP using FITC-beta casein as substrate to ratio of EC50 for Escherichia coli ClpP using Abz-DFAPKMALVPYNO2 as substrate.
The target is the same in experiment [7]. Nature of the experiment: Activation of Escherichia coli BLR (DE3) ClpP using beta casein as substrate at 50 uM preincubated for 15 mins followed by substrate addition measured every 30 mins by SDS-PAGE. As to conditions: TDE = time-dependent effect. In a few lines: (§1)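 His-tagged ClpP (E. coli or B. subtilis) expressed with IPTG overnight at 25 °C and purified by Ni-NTA and gel filtration. 420 nM tetradecamer in 25 mM Tris-HCl pH 7.5, 100 mM KCl, preincubated with compound 15 min at 37 °C. Bovine β-casein added (final 7.5 µM). Quenched in Laemmli buffer at 5 min, 30 min, 1 h and/or 2 h. β-Casein band loss read on 10% Bis-Tris SDS-PAGE.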

The target of experiment [8] is ATP-dependent Clp protease proteolytic subunit (Bacillus subtilis (strain 168)) (UniProt P80244). As to the kind of experiment: Activation of Bacillus subtilis ClpP expressed in Escherichia coli BL21 (DE3) using beta casein as substrate at 50 uM preincubated for 15 mins followed by substrate addition measured every 30 mins by SDS-PAGE. In a few lines: as §1
Experiment [9] deals with Bacillus. As to the kind of experiment: Activation of Bacillus subtilis ClpP expressed in Escherichia coli BL21 (DE3) using FITC-beta casein as substrate assessed as degradation of substrate peptide at 50 uM preincubated for 15 mins followed by substrate addition measured every 30 mins for 2 hrs by fluorescence assay.
The test system of the next experiment is Escherichia coli. Nature of the experiment: Antibacterial activity against Escherichia coli M5418 harboring deltaacrB/deltaacrD/deltaacrEF::spc deltaemrBdeltaemrYdeltaentS::cam deltamacB deltamdtC deltamdtF mutant assessed as bacterial growth inhibition at 100 uM after 18 hrs by 2-fold dilution method. The format is functional, organism-based. In a few lines:
(§2)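 Broth dilution MIC: cells subcultured 1:100 in LB and grown to OD600 ~1.0. Inoculated at 10^5 cells/mL in LB with 2-fold increasing compound concentrations, up to 100 µM. Incubated 18 h at 37 °C; growth scored visually.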

The subject of the next experiment is Pseudomonas aeruginosa. Nature of the experiment: Antibacterial activity against Pseudomonas aeruginosa PAO1116 harboring deltamexAB-oprM/deltamexCD-oprj/deltamexEF-oprN/deltaJK/deltamexXY/deltatriABC mutant assessed as bacterial growth inhibition at 100 uM after 18 hrs by 2-fold dilution method. The format is functional, organism-based. The procedure, abridged: as §2

In a further experiment the target is T2, Beta-casein (Bos taurus) (UniProt P02666).
T2 sequence (whole entry): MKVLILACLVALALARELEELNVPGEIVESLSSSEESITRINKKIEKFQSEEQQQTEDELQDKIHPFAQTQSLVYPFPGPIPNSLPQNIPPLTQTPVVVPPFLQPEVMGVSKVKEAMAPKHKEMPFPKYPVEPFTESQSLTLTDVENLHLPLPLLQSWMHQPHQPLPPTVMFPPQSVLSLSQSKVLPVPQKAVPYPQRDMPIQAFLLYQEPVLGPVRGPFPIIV
As to the kind of experiment: Intrinsic proteolytic activity against fluorescein isothiocyanate-conjugated bovine milk beta casein at 50 uM preincubated for 15 mins followed by substrate addition measured every 30 mins for 6 hrs by fluorescence assay. The procedure, abridged:
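Enzyme-free control: compound (50 µM) incubated with FITC-β-casein (1.92 µM) in 25 mM Tris-HCl pH 7.5, 100 mM KCl. Substrate cleavage read as fluorescence at 538 nm emission after 485 nm excitation.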

Chain of ATP-dependent Clp protease proteolytic subunit (Escherichia coli (strain K12)) (P0A6G7 whole entry): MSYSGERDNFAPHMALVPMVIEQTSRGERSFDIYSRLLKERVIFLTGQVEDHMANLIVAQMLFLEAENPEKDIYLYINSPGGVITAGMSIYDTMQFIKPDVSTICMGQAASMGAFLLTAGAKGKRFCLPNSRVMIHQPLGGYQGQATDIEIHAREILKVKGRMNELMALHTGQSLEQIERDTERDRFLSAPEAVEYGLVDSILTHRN
T1 sequence (P0A6G7 whole entry): as above
Chain of ATP-dependent Clp protease proteolytic subunit (Bacillus subtilis (strain 168)) (P80244 whole entry, looked up): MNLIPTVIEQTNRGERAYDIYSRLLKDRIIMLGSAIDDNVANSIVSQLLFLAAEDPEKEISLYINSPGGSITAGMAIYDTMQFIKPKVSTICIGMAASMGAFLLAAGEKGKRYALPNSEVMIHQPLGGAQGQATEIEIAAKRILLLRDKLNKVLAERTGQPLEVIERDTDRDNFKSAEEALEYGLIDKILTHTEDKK

On to `CCOC(=O)[C@@H]1C(=O)C[C@@](O)(c2ccc(Br)cc2)C[C@H]1C=C(Cl)Cl`, for which the figures for the EC50 in [1] and in experiment [3] were 25.4 µM and 22.2 µM, respectively. Moreover, the outcome (in [2]; in the experiment on Bacillus [4]) was inactive.

With `C=CC(C)(C)[C@@]12Nc3c(ccc4c3C=CC(C)(C)O4)[C@]1(O)C[C@H]1C(=O)N3CCC[C@]3(O)C(=O)N12`, the result in [5] was inactive.

`CC1(C)C=Cc2c(ccc3c2NC(=O)[C@@]32C[C@@]34NC(=O)[C@]5(CCCN5C3=O)C[C@H]4C2(C)C)O1`: the outcome in experiment [5] was inactive.

Consider `CC1(C)C=Cc2c(ccc3c2[N+]([O-])=C2C3=C[C@@]34NC(=O)[C@]5(CCCN5C3=O)CC4C2(C)C)O1` (some centres not stated), for which the result in experiment [5] was inactive.

For the compound `CC1(C)C=Cc2c(ccc3c4c([nH]c23)C(C)(C)C2C[C@]35CCCN3C(=O)[C@@]2(C4)NC5=O)O1` (some centres not stated), in [5], the outcome was inactive.

For `CC1(C)C=Cc2c(ccc3c4c(n(O)c23)C(C)(C)C2C[C@]35CCCN3C(=O)[C@]2(NC5=O)C4=O)O1` (some centres not stated), in experiment [5], the result was inactive.

In the case of `C[C@@H]1C[C@H]2C(=O)OC[C@H](NC(=O)[C@H](Cc3ccccc3)NC(=O)/C=C/C=C/C=C/C=C/C=C/C(=O)NC3=C(O)CCC3=O)C(=O)N3CCC[C@H]3C(=O)N(C)[C@@H](C)C(=O)N[C@@H](C)C(=O)N2C1` (X1-FSP[NMeA]A[Pro(4R-Me)]; ester 2-C), the results for the EC50 in experiment [1] and in experiment [3] were 0.1 µM and 1.2 µM, respectively. Also, the Ratio EC50 in experiment [6] was 10.

Regarding `CC1(C)C=Cc2c(ccc3c2NC(=O)[C@@]32[C@H](O)[C@@]34NC(=O)[C@]5(CCCN5C3=O)C[C@H]4C2(C)C)O1` [SCLEROTIAMIDE], the Activity was 29900 RFU in experiment [5] and “Tde” in experiment [7]. For the same compound, the EC50 in experiment [1] turned out to be 39.6 µM; in [3] it was 87.5 µM. Also, the outcome (in [8]; with Bacillus [9]; in the experiment with Escherichia coli; in the experiment on Pseudomonas aeruginosa; on Beta-casein (Bos taurus)) was inactive. The Ratio EC50 in experiment [6] amounted to 2.2.
